ChEMBL document CHEMBL4270630

Legend:
[1] = system: Influenza A virus; test: Antiviral activity against Influenza A virus A/PR/8/34(H1N1) infected in MDCK cells assessed as reduction in virus-induced cytopathic effect after 3 days by microscopic method; format: functional, organism-based, A/Puerto Rico/8/1934(H1N1); settings: Influenza A virus, A/Puerto Rico/8/1934(H1N1), MDCK, 72 h
Outline: (§1)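 Semi-confluent MDCK cells were infected at an MOI of 0.0004 PFU/cell in Ultra-MDCK infection medium with 2 μg/mL TPCK-trypsin, together with compounds. After 3 days at 35 °C, CPE was scored by microscopy and confirmed by MTS formazan viability. EC50 is the concentration giving 50% inhibition of virus-induced CPE. Values are means of two to five independent tests.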

[2] = system: Influenza A virus; test: Antiviral activity against Influenza A virus A/PR/8/34(H1N1) infected in MDCK cells after 3 days by MTS assay; format: functional, organism-based, A/Puerto Rico/8/1934(H1N1); settings: Influenza A virus, A/Puerto Rico/8/1934(H1N1), MDCK, 72 h; outline: as §1
[3] = system: Influenza A virus; test: Antiviral activity against Influenza A virus A/Virginia/ATCC3/2009(H1N1pdm) infected in MDCK cells assessed as reduction in virus-induced cytopathic effect after 3 days by microscopic method; format: functional, organism-based, Influenza A virus (A/Virginia/03/2009(H1N1)); settings: 72 h; outline: as §1
[4] = system: Influenza A virus; test: Antiviral activity against Influenza A virus A/Virginia/ATCC3/2009(H1N1pdm) infected in MDCK cells after 3 days by MTS assay; format: functional, organism-based, Influenza A virus (A/Virginia/03/2009(H1N1)); settings: 72 h; outline: as §1
[5] = system: H3N2 subtype; test: Antiviral activity against Influenza A virus A/HK/7/87(H3N2) infected in MDCK cells assessed as reduction in virus-induced cytopathic effect after 3 days by microscopic method; format: functional, organism-based; settings: A/Hong Kong/7/1987(H3N2), 72 h; outline: as §1
[6] = system: H3N2 subtype; test: Antiviral activity against Influenza A virus A/HK/7/87(H3N2) infected in MDCK cells after 3 days by MTS assay; format: functional, organism-based; settings: A/Hong Kong/7/1987(H3N2), 72 h; outline: as §1
[7] = system: Influenza B virus; test: Antiviral activity against Influenza B virus B/Ned/537/05 infected in MDCK cells assessed as reduction in virus-induced cytopathic effect after 3 days by microscopic method; format: functional, organism-based; settings: B/Ned/537/05, MDCK, 72 h
Outline: (§2)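 Semi-confluent MDCK cells were infected at an MOI of 0.0004 PFU/cell in Ultra-MDCK infection medium with 2 μg/mL TPCK-trypsin, together with compounds. After 3 days at 35 °C, CPE was scored by microscopy and confirmed by MTS formazan viability. Values are means of two to five independent tests.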

[8] = system: Influenza B virus; test: Antiviral activity against Influenza B virus B/Ned/537/05 infected in MDCK cells after 3 days by MTS assay; format: functional, organism-based; settings: B/Ned/537/05, MDCK, 72 h; outline: as §2
[9] = system: MDCK; test: (§3) Cytotoxicity against MDCK cells assessed as reduction in cell viability after 3 days by MTS assay; format: cell-based, Canis lupus familiaris; settings: dog, mdck, 72 h
[10] = Cytotoxicity against MDCK cells assessed as alteration in cell morphology after 3 days by microscopic method; format: cell-based, Canis lupus familiaris; settings: dog
Outline: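 Mock-infected MDCK cells were treated with compounds in parallel with the antiviral assay, 3 days at 35 °C. MCC is the concentration causing minimal change in cell morphology by microscopy. CC50 is the 50% cytotoxic concentration by MTS formazan viability assay.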

[11] = Selectivity index, ratio of MCC for MDCK cells to EC50 for Influenza A virus A/PR/8/34(H1N1) infected in MDCK cells assessed as reduction in virus-induced cytopathic effect by microscopic method; format: toxicity, cell-based; settings: dog, read-out: Selectivity Index
Outline: (§4)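 Selectivity index is MCC divided by EC50. MCC comes from microscopy of mock-infected MDCK cells. EC50 comes from microscopic scoring of virus-induced CPE in MDCK cells infected at an MOI of 0.0004 PFU/cell with TPCK-trypsin. Both readings were taken after 3 days at 35 °C.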

[12] = Selectivity index, ratio of MCC for MDCK cells to EC50 for Influenza A virus A/Virginia/ATCC3/2009(H1N1pdm) infected in MDCK cells assessed as reduction in virus-induced cytopathic effect by microscopic method; format: toxicity, cell-based; settings: dog, read-out: Selectivity Index; outline: as §4
[13] = Selectivity index, ratio of MCC for MDCK cells to EC50 for Influenza A virus A/HK/7/87(H3N2) infected in MDCK cells assessed as reduction in virus-induced cytopathic effect by microscopic method; format: toxicity, cell-based; settings: dog, read-out: Selectivity Index; outline: as §4
[14] = Selectivity index, ratio of MCC for MDCK cells to EC50 for Influenza B virus B/Ned/537/05 infected in MDCK cells assessed as reduction in virus-induced cytopathic effect by microscopic method; format: toxicity, cell-based; settings: dog, read-out: Selectivity Index; outline: as §4
[15] = Selectivity index, ratio of MCC for MDCK cells to EC50 for Influenza B virus B/HK/05/72 infected in MDCK cells assessed as reduction in virus-induced cytopathic effect by microscopic method; format: toxicity, cell-based; settings: dog, read-out: Selectivity Index; outline: as §4
[16] = system: Human coronavirus 229E; test: Antiviral activity against Human coronavirus 229E infected in HEL299 cells assessed as reduction in virus induced cytopathic effect after 5 days by microscopic method; format: functional, organism-based; settings: HEL 299, 120 h
Outline: (§5)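 Confluent HEL 299 cells in medium with 2% FCS were exposed to HCoV-229E (100 CCID50/well) together with compounds and held for 5 days at 35 °C. EC50 (CPE reduction) and MCC (minimal morphology change) were determined by microscopy. SI is MCC/EC50.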

[17] = Cytotoxicity against HEL299 cells assessed as changes in cell morphology after 5 days by microscopic method; format: cell-based, HEL 299; settings: human; outline: as §5
[18] = system: Human coronavirus 229E; test: Antiviral activity against Human coronavirus 229E infected in human A549 cells assessed as reduction in virus RNA level after 3 days by qRT-PCR method; format: functional; settings: A549, 72 h
Outline: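 Confluent A549 cells were infected with HCoV-229E in 2% FCS medium with compounds present. The inoculum was removed at 1 h and compounds were kept on at 35 °C. Supernatants were harvested at day 3, lysed at 75 °C for 10 min, and viral genome copies counted by one-step qRT-PCR.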

[19] = Cytotoxicity against human A549 cells assessed as changes in cell morphology after 3 days by microscopic method; format: cell-based
Outline: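 Mock-infected A549 cells were incubated with compounds for 3 days. MCC is the concentration causing minimal change in cell morphology by microscopy.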

[20] = system: Influenza B virus; test: Antiviral activity against Influenza B virus B/HK/05/72 infected in MDCK cells assessed as reduction in virus-induced cytopathic effect after 3 days by microscopic method; format: functional, organism-based; settings: B/Hong Kong/05/1972, MDCK, 72 h; outline: as §1
[21] = system: Influenza B virus; test: Antiviral activity against Influenza B virus B/HK/05/72 infected in MDCK cells after 3 days by MTS assay; format: functional, organism-based; settings: B/Hong Kong/05/1972, MDCK, 72 h; outline: as §1
[22] = as §3; format: cell-based, Canis lupus familiaris; settings: dog, MDCK cells
[23] = system: Influenza A virus; test: Antiviral activity against Influenza A virus A/PR/8/34(H1N1) GFP-fused pseudotyped lentiviral particle expressing H1-HA/N1-NA infected in MDCK cells assessed as inhibition of pseudoparticle entry at 2 uM after 3 days by flow cytometry relative to control; format: functional; settings: A/Puerto Rico/8/1934(H1N1), 72 h
Outline: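 MDCK cells were seeded at 7500/well and one day later were exposed to compounds plus GFP lentiviral pseudoparticles bearing A/PR/8/34 H1-HA and N1-NA, with HA0 activated by trypsin. After 3 days the cells were trypsinized, fixed in paraformaldehyde and analysed for GFP by flow cytometry. Entry inhibition was taken as the reduction in GFP signal. Data are the mean ± SEM of four independent experiments.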

Row | SMILES | EC50 [1] | EC50 [2] | EC50 [3] | EC50 [4] | EC50 [5] | EC50 [6] | EC50 [7] | EC50 [8] | CC50 [9] | MCC at 72 h [10] | selectivity ratio [11] | selectivity ratio [12] | selectivity ratio [13] | selectivity ratio [14] | selectivity ratio [15] | also measured
1 | CCCCSC1=C(SCCCC)C(=O)N(CCOCCOCCOCCOCc2cn(C3C(=O)N[C@@H]4Cc5ccc(c(Cl)c5)Oc5cc6cc(c5O)Oc5ccc(cc5Cl)[C@@H](O[C@@H]5O[C@H](CO)[C@@H](O)[C@H](O)[C@H]5NC(C)=O)[C@H]5NC(=O)[C@H](NC(O)[C@@H]6NC(=O)[C@@H](NC4=O)c4cc(O)cc(c4)Oc4cc3ccc4O)c3ccc(O)c(c3)-c3c(O)cc(O)cc3[C@H](C(=O)O)NC5=O)nn2)C1=O (stereo partly specified) | 4.8 µM | 5.8 µM | 9500 nM | 8600 nM | 5300 nM | 6000 nM | 5.5 µM | 4.9 µM | > 100 µM | 100 µM | 16 | 16 | 16 | 16 | 16 | EC50 [16]: 8.9 µM; MCC at 120 h [17]: ≥ 100 µM; EC90 [18]: 8.6 µM; EC99 [18]: 29 µM; MCC at 72 h [19]: > 50 µM
2 | CCCCCCCCO[C@@H]1[C@@H](OCCCCCCCC)[C@@H](OC)O[C@H](COCCOCCOCCOCCOCc2cn([C@H]3C(=O)N[C@@H]4Cc5ccc(c(Cl)c5)Oc5cc6cc(c5O)Oc5ccc(cc5Cl)[C@@H](O[C@@H]5O[C@H](CO)[C@@H](O)[C@H](O)[C@H]5NC(C)=O)[C@H]5NC(=O)[C@H](NC(O)[C@@H]6NC(=O)[C@@H](NC4=O)c4cc(O)cc(c4)Oc4cc3ccc4O)c3ccc(O)c(c3)-c3c(O)cc(O)cc3[C@H](C(=O)O)NC5=O)nn2)[C@H]1OCc1ccc(OC)cc1 (stereo partly specified) | 0.8 µM | 1.2 µM | 1400 nM | < 800 nM | 1800 nM | 1200 nM | – | – | – | 20 µM | – | – | – | – | – | EC50 [20]: > 100 µM; EC50 [21]: > 100 µM; CC50 at 72 h [22]: 11 µM; inhibition at 2 µM [23]: 54%
3 | CC(=O)N[C@H]1[C@H](O[C@@H]2c3ccc(c(Cl)c3)Oc3cc4cc(c3O)Oc3ccc(cc3Cl)C[C@H]3NC(=O)[C@H](N5C(=O)C(SC[C@H]6O[C@@H]7OC(C)(C)O[C@@H]7[C@H]7OC(C)(C)O[C@H]76)=C(SC[C@H]6O[C@@H]7OC(C)(C)O[C@@H]7[C@H]7OC(C)(C)O[C@H]76)C5=O)c5ccc(O)c(c5)Oc5cc(O)cc(c5)[C@H](NC3=O)C(=O)N[C@H]4C(O)N[C@H]3C(=O)N[C@H]2C(=O)N[C@@H](C(=O)O)c2cc(O)cc(O)c2-c2cc3ccc2O)O[C@H](CO)[C@@H](O)[C@@H]1O (stereo partly specified) | > 100 µM | 9.1 µM | 2100 nM | 2200 nM | 2300 nM | 1700 nM | > 100 µM | 4.2 µM | 26 µM | 20 µM | 5 | 5 | 5 | 5 | 5 | –
